Assay results: ChEMBL document CHEMBL1156880, “Isosorbide-based cholinesterase inhibitors; replacement of 5-ester groups leading to increased stability” (Bioorg Med Chem, 2010)
The source made the active and inactive calls. The calls are words filed in the database; no cut-off is given here.

Assays:
[1] = target: T1, Cholinesterase (Homo sapiens, UniProt P06276); assay: Inhibition of human plasma BuChE at 100 uM preincubated for 30 mins before substrate addition by Ellman's assay; type: cell-free
How it was run: (§1)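 Ellman assay, phosphate buffer pH 8.0. Human plasma from heparinised venous blood, centrifuged and diluted 1 mL to 20 mL in buffer, with DTNB. Inhibitor, in acetonitrile/water 1:1 as vehicle, preincubated 30 min before butyrylthiocholine is added (final 0.5 mM); 412 nm read over 5 min. Screened at 100 μM; IC50 determined only where inhibition exceeded 90%. Controls without enzyme; n = 6.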

[2] = target: Acetylcholinesterase (Electrophorus electricus) (UniProt O42275); assay: Inhibition of electric eel AChE at 100 uM preincubated for 30 mins before substrate addition by Ellman's assay
How it was run: (§2)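 Ellman assay, phosphate buffer pH 8.0. Inhibitor, in acetonitrile/water 1:1 as vehicle, preincubated with enzyme 30 min before acetylthiocholine is added (final 0.5 mM); 412 nm read over 5 min. Screened at 100 μM; IC50 found by serial lower concentrations only where inhibition exceeded 90%. Controls without enzyme account for spontaneous hydrolysis; n = 6.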

[3] = target: T1, Cholinesterase; assay: Inhibition of human plasma BuChE preincubated for 30 mins before substrate addition by Ellman's assay; how it was run: as §1
[4] = Selectivity for human plasma BuChE over electric eel AChE; type: cell-free
How it was run: (§3)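 Ratio of the 30 min BuChE and AChE IC50 values from the Ellman assays, using 100 μM in place of any IC50 that was not determined.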

[5] = tested on: Mus musculus; assay: Inhibition of BuChE in CD1 mouse plasma at 1 mg/kg, ip administered as single dose measured after 72 hrs; type: functional, organism-based; design: dose 1 mg/kg
How it was run: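 Male CD-1 mice (35–40 g) given one ip injection, 0.1 mL per 10 g body weight, into the left lower abdominal quadrant; n = 9 split into three subgroups of 3 for serial sampling. Submandibular blood (about 50 μL) collected into lithium heparin and kept on ice; terminal sampling by cardiac puncture under ketamine/xylazine. Plasma spun 10 min at 4 °C, then BuChE activity read ex vivo by Ellman assay.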

[6] = Selectivity for electric eel AChE over human plasma BuChE; type: cell-free; how it was run: as §3
[7] = target: Acetylcholinesterase (Electrophorus electricus, UniProt O42275); assay: Inhibition of electric eel AChE preincubated for 30 mins before substrate addition by Ellman's assay; how it was run: as §2
Sequence of Acetylcholinesterase (O42275 whole entry): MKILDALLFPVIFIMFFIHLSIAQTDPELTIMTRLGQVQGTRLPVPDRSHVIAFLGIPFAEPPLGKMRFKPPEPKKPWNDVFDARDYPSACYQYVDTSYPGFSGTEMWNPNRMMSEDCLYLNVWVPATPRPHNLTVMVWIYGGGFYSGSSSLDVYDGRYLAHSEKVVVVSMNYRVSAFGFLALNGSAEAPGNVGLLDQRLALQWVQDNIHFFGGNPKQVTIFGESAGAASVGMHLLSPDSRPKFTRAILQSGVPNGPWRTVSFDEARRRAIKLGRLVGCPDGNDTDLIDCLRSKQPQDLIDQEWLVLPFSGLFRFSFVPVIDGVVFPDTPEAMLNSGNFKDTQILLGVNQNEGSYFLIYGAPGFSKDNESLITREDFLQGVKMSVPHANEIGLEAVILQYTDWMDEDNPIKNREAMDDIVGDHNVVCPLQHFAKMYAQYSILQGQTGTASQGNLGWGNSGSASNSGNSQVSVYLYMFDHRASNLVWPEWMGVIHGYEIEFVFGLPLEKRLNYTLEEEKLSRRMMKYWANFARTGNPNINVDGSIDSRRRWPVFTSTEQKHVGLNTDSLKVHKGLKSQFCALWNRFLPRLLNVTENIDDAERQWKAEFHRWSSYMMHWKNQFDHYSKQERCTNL

Sequence of Acetylcholinesterase (Electrophorus electricus) (O42275 24-633 limits assumed): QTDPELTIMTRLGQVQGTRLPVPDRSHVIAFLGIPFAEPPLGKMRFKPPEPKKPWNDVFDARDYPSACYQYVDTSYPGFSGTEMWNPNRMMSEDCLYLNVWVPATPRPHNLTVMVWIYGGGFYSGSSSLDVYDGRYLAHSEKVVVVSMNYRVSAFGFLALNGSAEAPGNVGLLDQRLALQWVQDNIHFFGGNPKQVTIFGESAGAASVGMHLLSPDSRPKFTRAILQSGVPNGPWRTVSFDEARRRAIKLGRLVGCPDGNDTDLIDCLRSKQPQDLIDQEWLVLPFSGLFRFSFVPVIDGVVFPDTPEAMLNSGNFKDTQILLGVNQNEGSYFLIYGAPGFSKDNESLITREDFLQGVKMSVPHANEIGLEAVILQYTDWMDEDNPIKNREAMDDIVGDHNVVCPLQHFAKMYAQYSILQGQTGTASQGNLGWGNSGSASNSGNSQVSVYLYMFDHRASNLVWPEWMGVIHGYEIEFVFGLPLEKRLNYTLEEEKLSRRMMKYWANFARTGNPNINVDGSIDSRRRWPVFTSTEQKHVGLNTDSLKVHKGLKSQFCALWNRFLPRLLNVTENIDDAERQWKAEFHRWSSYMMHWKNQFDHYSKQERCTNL
T1 sequence (P06276 whole entry): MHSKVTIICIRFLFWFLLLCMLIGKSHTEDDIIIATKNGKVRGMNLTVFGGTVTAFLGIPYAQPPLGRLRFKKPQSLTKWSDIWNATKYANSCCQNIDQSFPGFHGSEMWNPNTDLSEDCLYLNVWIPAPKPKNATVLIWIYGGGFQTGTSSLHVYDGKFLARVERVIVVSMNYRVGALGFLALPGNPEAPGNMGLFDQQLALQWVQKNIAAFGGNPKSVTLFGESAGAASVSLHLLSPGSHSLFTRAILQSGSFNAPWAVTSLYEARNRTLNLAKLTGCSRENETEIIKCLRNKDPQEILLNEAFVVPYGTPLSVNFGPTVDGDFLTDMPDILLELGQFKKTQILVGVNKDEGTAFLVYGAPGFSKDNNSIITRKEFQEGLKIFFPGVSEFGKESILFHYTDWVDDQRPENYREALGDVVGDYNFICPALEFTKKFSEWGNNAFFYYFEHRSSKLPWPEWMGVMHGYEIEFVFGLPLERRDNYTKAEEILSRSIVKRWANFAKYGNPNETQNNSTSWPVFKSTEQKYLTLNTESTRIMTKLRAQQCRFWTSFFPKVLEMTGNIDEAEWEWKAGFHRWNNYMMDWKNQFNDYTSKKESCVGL

Row | SMILES | inhibition [1] | inhibition [2] | IC50 [3] | Selectivity ratio [4] | inhibition [5] | Selectivity ratio [6] | IC50 [7]
1 | O=C(Nc1ccccc1)O[C@H]1CO[C@H]2[C@@H]1OC[C@H]2OC(=O)Nc1ccccc1 | 20.6% | 77% |  |  |  |  | 
2 | O=C(NCc1ccccc1)O[C@H]1CO[C@@H]2/C(=N/OC(=O)c3ccccc3)CO[C@H]12 | 64.8% | 9% |  |  |  |  | 
3 | CCCCNC(=O)O[C@H]1CO[C@H]2[C@@H]1OC[C@H]2OC(=O)NCCCC |  | 13% | 1.22 µM | 81 |  |  | 
4 | O=C(NCc1ccccc1)O[C@H]1CO[C@@H]2C=CO[C@H]12 |  | 9.8% | 10.2 µM | 9.7 |  |  | 
5 | O=C1CO[C@H]2[C@H](OC[C@@H]2OC(=O)NCc2ccccc2)O1 (relative stereo) | 56% | 10% |  |  |  |  | 
6 | [N-]=[N+]=N[C@@H]1CO[C@H]2[C@@H]1OC[C@@H]2OC(=O)NCc1ccccc1 | 50.4% | 5% |  |  |  |  | 
7 | O=C(NCc1ccccc1)O[C@H]1CO[C@@H]2C(=O)CO[C@H]12 | 46% | 10% |  |  |  |  | 
8 | O=C(NCc1ccccc1)O[C@H]1CO[C@H]2[C@@H]1OC[C@H]2OCc1ccccc1 |  | 55% | 0.052 µM | 1920 | Active |  | 
9 | O=C(Nc1ccc([N+](=O)[O-])cc1)O[C@H]1CO[C@H]2[C@@H]1OC[C@H]2OC(=O)Nc1ccc([N+](=O)[O-])cc1 | 17.4% |  |  |  |  | 18.5 | 5.4 µM
10 | O=C(NCc1ccccc1)O[C@H]1CO[C@H]2[C@@H]1OC[C@H]2NC(=O)c1ccccc1 | 88% | 46% |  |  |  |  | 
11 | O=C(NCc1ccccc1)O[C@H]1CO[C@@H]2/C(=N/O)CO[C@H]12 | 40% | 83% |  |  |  |  | 
12 | CN1C(=O)CO[C@@H]2[C@@H](OC(=O)NCc3ccccc3)CO[C@@H]21 | 63% | 6.5% |  |  |  |  | 
13 | O=C(Nc1ccc(Cl)cc1)O[C@H]1CO[C@H]2[C@@H]1OC[C@H]2OC(=O)Nc1ccc(Cl)cc1 | 7.96% |  |  |  |  |  | 
14 | CCOC(=O)/C=C1\CO[C@@H]2[C@@H](OC(=O)NCc3ccccc3)CO[C@H]12 |  | 4.9% | 4.8 µM | 21 |  |  | 
15 | O=C(NCc1ccccc1)O[C@H]1CO[C@H]2[C@@H]1OC[C@H]2OC(=O)NCc1ccccc1 |  | 77% | 0.4 µM | 250 |  |  | 
16 | CCCNC(=O)O[C@H]1CO[C@H]2[C@@H]1OC[C@H]2OC(=O)NCCC |  | 28% | 10.4 µM | 9.6 |  |  | 
17 | CCNC(=O)O[C@H]1CO[C@H]2[C@@H]1OC[C@H]2OC(=O)NCC | 55.1% |  |  |  |  | 15.4 | 6.5 µM
